In publication PMC4467258 (Clinical Pharmacology in Drug Development, 2014):
Converted amounts (≈) assume the structure as drawn. “And” between values parts separate entries of the source, which are not always exact repeats. Equal values may be shown once. Read-outs that look alike come from different tables or passages of the source. Marks after values point to notes of the source that are not given here.

Legend:
Safety and tolerability = type: in vivo, human
How it was run: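 Open-label, randomized, 4-period balanced crossover in healthy adults (18–65 years, ≥40 kg; women of non-childbearing potential only). Single 1500-mg (free base equivalent) dose of test compound (peptide deformylase inhibitor) as IV mesylate salt solution, 60-minute infusion, fasted; 3-day washout between periods. Safety from observed AEs and changes over time in hematology, clinical chemistry, urinalysis, vital signs and ECGs, summarized descriptively.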

[1] = Biopharmaceutics Classification System characteristics; type: physicochemical; conditions: high permeability and poor solubility; no official regulatory decision yet
[2] = cited from earlier work
[3] = type: in vivo, human; conditions: for AUC(0-inf): AUC0−∞; for Tmax: median (range)
How it was run: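 Open-label, randomized 4-period crossover in healthy adults (18–65 y, ≥40 kg). Each received single 1500-mg free-base-equivalent doses: 60-min IV mesylate infusion, tablet fasted or after a 490-calorie moderate-fat meal, and oral mesylate solution fasted, with 3-day washouts. Plasma sampled predose to 72 h; LC-MS/MS (5–5000 ng/mL). Noncompartmental analysis; bioavailability from oral vs IV AUC0−∞; log-transformed mixed-effects model; CVw from residual MSE.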

Solubility = type: physicochemical
[4] = Fed to fasted, free base tablet
[5] = human, plasma, oral, 1500 mg, mean (SD), 1500-mg free base tablet, fasted state
[6] = human, plasma, po, 1500 mg, mean (SD), 1500-mg oral MS solution, fasted state

Biopharmaceutics Classification System class [1]: Class 2
Relative bioavailability, ratio of geometric least square mean Cmax (90% CI) ([3]; Fasted to MS): 0.57 (0.48, 0.69)
Tmax estimated median difference (90% CI) ([3]; Fasted to MS): 0.13 (0.00, 0.37) ^c h
Relative bioavailability, ratio of geometric least square mean AUC0−∞ (90% CI) ([3]; Fasted to MS (free base tablet fasted vs oral MS solution)): 0.62 (0.56, 0.69)
Relative bioavailability, ratio of geometric least square mean Cmax (90% CI) ([3]; Fed to MS): 0.57 (0.47, 0.68)
Tmax estimated median difference (90% CI) ([3]; Fed to MS): 0.99 (0.63, 1.74) ^d h
Relative bioavailability, ratio of geometric least square mean AUC0−∞ (90% CI) ([3]; Fed to MS (free base tablet fed vs oral MS solution)): 0.84 (0.76, 0.94)
Food effect, ratio of geometric least square mean AUC0−∞ (90% CI) [3, 4]: 1.36 (1.22, 1.51)
Food effect, ratio of geometric least square mean Cmax (90% CI) [3, 4]: 0.99 (0.82, 1.18)
Tmax estimated median difference (90% CI) [3, 4]: 0.88 (0.50, 1.25) ^e h
Relative bioavailability ([3]; free base tablet after a meal vs fasted state): 136%
Absolute bioavailability, ratio of geometric least square mean AUC0−∞ (90% CI) ([3]; free base tablet fasted vs IV, 1500 mg): 0.57 (0.51, 0.63)
Relative bioavailability ([3]; free base tablet fasted vs oral mesylate salt solution fasted): 62%
Absolute bioavailability, ratio of geometric least square mean AUC0−∞ (90% CI) ([3]; free base tablet fed vs IV, 1500 mg): 0.77 (0.69, 0.86)
Relative bioavailability ([3]; free base tablet fed vs oral mesylate salt solution fasted): 84%
Increase in AUC0−∞ with food ([3]; free base tablet, fed vs fasted state, moderate-fat/calorie meal): 36%
Vd ([3]; human, plasma, iv, 1500 mg): 69.2 L
clearance ([3]; human, plasma, iv, 1500 mg): 367 mL/min
AUC(0-inf) ([3]; human, plasma, iv, 1500 mg, mean (SD), 1500-mg IV MS solution, 60-minute infusion): 75400 ng·h/mL
Cmax ([3]; human, plasma, iv, 1500 mg, mean (SD), 1500-mg IV MS solution): 28600 ng/mL
Tmax ([3]; human, plasma, iv, 1500 mg, 1500-mg IV MS solution): 1 h
half-life ([3]; human, plasma, iv, 1500 mg, t1/2, mean (SD), 1500-mg IV MS solution): 10.3 h
AUC(0-inf) [3, 5]: 46100 ng·h/mL
AUC(0-inf) ([3]; human, plasma, oral, 1500 mg, mean (SD), 1500-mg free base tablet, fed state (moderate-fat/calorie meal)): 58900 ng·h/mL
Cmax [3, 5]: 17100 ng/mL
Cmax ([3]; human, plasma, oral, 1500 mg, mean (SD), 1500-mg free base tablet, fed state): 15500 ng/mL
Tmax ([3]; human, plasma, oral, 1500 mg, 1500-mg free base tablet, fasted state): 0.5 h
Tmax ([3]; human, plasma, oral, 1500 mg, 1500-mg free base tablet, fed state): 1.5 h
half-life ([3]; human, plasma, oral, 1500 mg, t1/2, mean (SD), 1500-mg free base tablet, fasted state): 9.4 h
half-life ([3]; human, plasma, oral, 1500 mg, t1/2, mean (SD), 1500-mg free base tablet, fed state): 8.7 h
half-life ([3]; human, plasma, other: IV or oral, 1500 mg, t1/2, range of means after single-dose IV or oral administration): 8.7 to 10.3 h
AUC(0-inf) [3, 6]: 69700 ng·h/mL
Cmax [3, 6]: 25800 ng/mL
Tmax ([3]; human, plasma, po, 1500 mg, 1500-mg oral MS solution, fasted state): 0.5 h
half-life ([3]; human, plasma, po, 1500 mg, t1/2, mean (SD), 1500-mg oral MS solution, fasted state): 9.6 h
Varea ([3]; mean (SD), 1500-mg IV MS solution): 317.2 (131.5) L
CL/F ([3]; mean (SD), 1500-mg free base tablet, fasted state): 42.6 (26.6) L/h
CL/F ([3]; mean (SD), 1500-mg free base tablet, fed state): 28.4 (9.0) L/h
CL/F ([3]; mean (SD), 1500-mg oral MS solution, fasted state): 23.8 (7.3) L/h
Absolute bioavailability, ratio of geometric least square mean AUC0−∞ (90% CI) ([3]; oral MS solution fasted vs IV, 1500 mg): 0.92 (0.82, 1.02)
CVw (within coefficient of variation) of AUC0−∞ ([3]; pooled across regimens): 22%
CVw (within coefficient of variation) of Cmax ([3]; pooled across regimens): 39% and 38.7%
solubility (Solubility; fasted state-simulated intestinal fluid, pH 6.5, fassif): ~0.5 mg/mL (≈ 1.04 mM)
solubility (Solubility; pH 3.5): 40 mg/mL (≈ 83.4 mM)
Structure (SMILES): Cc1nc(NNC(=O)[C@H](CC2CCCC2)CN(O)C=O)c(F)c(N2CCN3CCOC[C@@H]3C2)n1 [GSK1322322]
Withdrawal because of a drug-related AE (bronchospasm) (Safety and tolerability; IV 1500 mg, period 3): One volunteer was withdrawn
Vital signs, chemistry, or hematology data (Safety and tolerability; all treatments): No apparent trends or changes from baseline
Intensity of adverse events (Safety and tolerability; all treatments, single 1500-mg doses): mild-to-moderate
Volunteers with an AE per treatment (Safety and tolerability; range across the four treatments): 42–65%
Relative bioavailability fed vs fasted ([2]; free base tablet 1000 mg): 119%
Cmax ([2]; single 1500-mg IV dose, first-time-in-human IV study): 25500 ng/mL
Absolute bioavailability ([2]; tablet formulation 1500 mg, previous phase I study): 56%
